Columns and labels:
Canis familiaris [1] = assay: Inhibition of gastric acid secretion at 40 mg/kg oral administration to dogs; format: functional; details: Canis lupus familiaris, Stomach
Method in brief: (§1)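 Unanesthetized female beagle dogs with chronic gastric fistula; compound in 50 mL aqueous 1% methylcellulose delivered into stomach via fistula cannula 60 min before gastrin tetrapeptide (64 μg/kg sc, maximal secretory dose). Gastric output drained by gravity over three 30-min periods; acid concentration by titration to pH 7 with 0.01 N NaOH; percent decrease in acid concentration versus placebo trial in same animal; dose as base weight.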

Canis familiaris [2] = assay: Inhibition of gastric acid secretion at 20 mg/kg oral administration to dogs; format: functional; details: Canis lupus familiaris, Stomach; method in brief: as §1
Canis familiaris [3] = assay: Inhibition of gastric acid secretion at 10 mg/kg oral administration to dogs; format: functional; details: Canis lupus familiaris, Stomach; method in brief: as §1
Canis familiaris [4] = assay: Inhibition of gastric acid secretion at 40 mg/kg oral administration to dogs; Compound is CNS (central nervous system) effective; format: functional, organism-based; parameters: dose 40 mg/kg; details: Canis lupus familiaris, Stomach; method in brief: as §1
Canis familiaris [5] = assay: Acid concentration of gastrin tetrapeptide stimulated inhibition of gastric secretion when administered perorally in dogs; format: functional; details: Canis lupus familiaris, Stomach, po
Method in brief: (§2)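 Unanesthetized female beagle dogs with chronic gastric fistula; compound in 50 mL 1% aqueous methylcellulose given into stomach via fistula cannula 60 min before stimulant (gastrin tetrapeptide 64 μg/kg sc, or histamine dihydrochloride 64 μg base/kg sc). Output drained by gravity, three 30-min periods; volume measured, acid concentration titrated to pH 7 with 0.01 N NaOH, output = volume × concentration. Percent change vs placebo trial in same dog.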

Canis familiaris [6] = assay: Acid concentration of histamine stimulated inhibition of gastric secretion when administered perorally in dogs; format: functional; details: Canis lupus familiaris, Stomach, po; method in brief: as §2
Canis familiaris [7] = assay: Acid output of gastrin tetrapeptide stimulated inhibition of gastric secretion when administered perorally in dogs; format: functional; details: Canis lupus familiaris, Stomach, po; method in brief: as §2
Canis familiaris [8] = assay: Acid output of histamine stimulated inhibition of gastric secretion when administered perorally in dogs; format: functional; details: Canis lupus familiaris, Stomach, po; method in brief: as §2
Canis familiaris [9] = assay: Volume of gastrin tetrapeptide stimulated inhibition of gastric secretion when administered perorally in dogs; format: functional; details: Canis lupus familiaris, Stomach, po; method in brief: as §2
Canis familiaris [10] = assay: Volume of histamine stimulated inhibition of gastric secretion when administered perorally in dogs; format: functional; details: Canis lupus familiaris, Stomach, po; method in brief: as §2

SMILES | inhibition in vivo at 40 mg/kg (Canis familiaris [1]) [%] | inhibition in vivo at 20 mg/kg (Canis familiaris [2]) [%] | inhibition in vivo at 10 mg/kg (Canis familiaris [3]) [%] | other results
CCCN(CCC)CCN(C(=O)N(C)C)c1cc(C)cc(C)n1 | 93 | 22 | – | –
CC(C)N(CCN(C(=O)N(C)C)c1ccccn1)C(C)C | 82 | 17 | – | –
CC(C)N(CCN(C(=O)N(C)C)c1ccc(Cl)cn1)C(C)C | – | 63 | 44 | –
Cc1cc(C)nc(N(CCN(C(C)C)C(C)C)C(N)=O)c1 | – | 18 | – | inhibition (Canis familiaris [4]): CNS effect
CNC(=O)N(CCN(C(C)C)C(C)C)c1cc(C)cc(C)n1 | – | 44 | – | inhibition (Canis familiaris [4]): CNS effect
Cc1cc(Cl)nc(N(CCN(C(C)C)C(C)C)C(=O)N(C)C)c1 | – | 71 | 52 | –
CC(C)N(CCN(C(=O)N(C)C)c1cccc(Cl)n1)C(C)C | – | 78 | – | –
Cc1cc(C)nc(N(CCN(C)C)C(=O)N(C)C)c1 | 58 | 58 | 14 | –
Cc1cc(N(CCN(C(C)C)C(C)C)C(=O)N(C)C)nc(C)c1Cl | – | 95 | 62 | –
Cc1ccc(N(CCN(C(C)C)C(C)C)C(=O)N(C)C)nc1 | 33 | 19 | – | –
CNCCN(C(=O)N(C)C)c1cc(C)cc(C)n1 | 20 | – | – | –
COc1ccnc(N(CCN(C(C)C)C(C)C)C(=O)N(C)C)c1 | – | 84 | 64 | –
Cc1ccnc(N(CCN(C(C)C)C(C)C)C(=O)N(C)C)c1 | – | 95 | 79 | –
Cc1cccc(N(CCN(C(C)C)C(C)C)C(=O)N(C)C)n1 | – | 87 | 54 | –
CN/C(=N\CCSCc1nc[nH]c1C)NC#N [CIMETIDINE] | – | – | – | ED50 (Canis familiaris [5]): 6.4 mg/kg; ED50 (Canis familiaris [6]): 5 mg/kg; ED50 (Canis familiaris [7]): 3.6 mg/kg; ED50 (Canis familiaris [8]): 2.6 mg/kg; ED50 (Canis familiaris [9]): 3.9 mg/kg; ED50 (Canis familiaris [10]): 3.5 mg/kg
Cc1cc(C)nc(N(CCCN(C(C)C)C(C)C)C(=O)N(C)C)c1 | 35 | 0 | – | –
Cc1cc(C)nc(N(CCCCN(C(C)C)C(C)C)C(=O)N(C)C)c1 | 3 | 5 | – | –
Cc1cc(C)nc(N(CCN(C(C)C)C(C)C)C(=O)N(C)C)c1.Cl | – | 100 | 70 | ED50 (Canis familiaris [5]): 6.8 mg/kg; ED50 (Canis familiaris [6]): 9.6 mg/kg; ED50 (Canis familiaris [7]): 3.3 mg/kg; ED50 (Canis familiaris [8]): 5.1 mg/kg; ED50 (Canis familiaris [9]): 3.8 mg/kg; ED50 (Canis familiaris [10]): 12.6 mg/kg
Cc1cc(C)nc(N(CCNC(C)C)C(=O)N(C)C)c1 | 42 | 33 | – | –

Source: ChEMBL document CHEMBL1122360, “Inhibitors of gastric acid secretion: antisecretory 2-pyridylurea derivatives” (1983)
